Like-named read-outs stand apart in the source and are kept apart here. Square brackets hold non-standard residues; d marks the D form. Peptide text beside a SMILES is read from it. Orn(N5-OH,N5-Ac) = CC(=O)N(O)CCC[C@H](N)C(=O)O
Columns and labels:
YxeB-S142-6×His [1] = target: T1, YxeB-S142-6×His (Bacillus cereus, UniProt Q81IK3, L142S); assay: Fluorescence quenching; assay type: binding
T1 sequence (Q81IK3 19-306 L142S): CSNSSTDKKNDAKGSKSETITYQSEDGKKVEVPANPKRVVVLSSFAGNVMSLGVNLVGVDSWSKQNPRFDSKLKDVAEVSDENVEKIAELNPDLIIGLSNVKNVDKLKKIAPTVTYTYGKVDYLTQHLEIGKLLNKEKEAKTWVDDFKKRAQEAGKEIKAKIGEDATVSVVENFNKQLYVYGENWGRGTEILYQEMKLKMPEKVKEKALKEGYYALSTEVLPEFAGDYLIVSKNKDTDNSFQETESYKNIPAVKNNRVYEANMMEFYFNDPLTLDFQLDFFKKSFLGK

YxeB-S142-6×His [2] = target: T1, YxeB-S142-6×His; assay: Substrate binding assay using RP-HPLC; conditions: bound = substrate detected in the protein complex analyzed by RP-HPLC
Procedure, shortened: (§1)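 His-tagged protein (2 μM) was bound to Ni-agarose beads in TBS over 2 h at RT. Substrate was added for 10 min at RT: 10 μM metal complex or 20 μM apo-ligand. Pellets were washed twice, then extracted with 20% acetonitrile (Ga complex) or 0.1% TFA for 20 min. C18 RP-HPLC at 220 nm followed, with a 0–25% acetonitrile gradient.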

YxeB-L142-6×His [3] = target: T2, YxeB-L142-6×His (Bacillus cereus, UniProt Q81IK3); assay: Substrate binding assay using RP-HPLC; conditions: bound = substrate detected in the protein complex analyzed by RP-HPLC
T2 sequence (Q81IK3 19-306): T1 sequence (Q81IK3 19-306 L142S)
Procedure, shortened: as §1

[4] = system: DFO:YxeB-L142-6×His complex; assay: Iron exchange experiment in vitro analysed by RP-HPLC; assay type: biochemical, Bacillus cereus; conditions: for metal exchange rate (FO formed): 0.2 nmol/mL added; for FO bound to YxeB (iron transferred to DFO): 0.2 nmol/mL metal–substrate added to YxeB:DFO, 40 min incubation
YxeB-L142-6×His [5] = target: T2, YxeB-L142-6×His; assay: Fluorescence quenching; assay type: binding
[6] = system: DFO:YxeB-S142-6×His complex; assay: Iron exchange experiment in vitro analysed by RP-HPLC; assay type: biochemical, Bacillus cereus
Procedure, shortened: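 His-tagged YxeB (2 μM), 4 μM DFO and Ni-agarose beads were mixed 2 h at RT in TBS, then given 0.2 μM (final) acetylated ferrioxamine. Pelleted aliquots were washed twice and eluted 20 min in 0.01% TFA. Eluates ran on C18 RP-HPLC (0.1% TFA/acetonitrile, 0–25% over 50 min, 220 nm) to quantify bound ligands.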

[7] = Iron exchange experiment without the YxeB protein; conditions: 0.2 μM AcFO, 4 μM DFO, no protein; up to 24 h
Procedure, shortened: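 No protein was present: 4 μM DFO and 0.2 μM acetylated ferrioxamine (final concentrations) were mixed in TBS at RT. Samples taken at 0 and 5 min and at 1, 3 and 24 h went directly onto C18 RP-HPLC (0.1% TFA/acetonitrile, 0–25% over 50 min, 220 nm).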

TC137 strain [8] = assay: Disc diffusion assay; assay type: cell-based, Bacillus cereus; conditions: 10 nmol infused in the disc (supplement: 10 pmol)
Procedure, shortened: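 Sterile filter discs were loaded with 10 nmol siderophore; 6 μL DMSO served as the negative control. Growth was scored around each disc.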

[9] = cited from earlier work
YxeB-S142-6×His [10] = target: T1, YxeB-S142-6×His; conditions: calculated previously; cited from earlier work
TC137 strain [11] = assay: Growth assay in iron-limited minimum medium; assay type: cell-based, Bacillus cereus; conditions: 10 or 100 nM siderophore in iron-limited minimum medium
[12] = system: DFO:YxeB-L142-6×His complex; assay: Fe-/Ga-/Cr-DFO substrate binding; assay type: biochemical, Bacillus cereus; conditions: ICP analysis; for metal exchange rates or displaced substrate rates: 0.2 nmol/mL added, 30 min incubation; for substrates bound to YxeB except DFO: 0.2 nmol/mL metal–substrate added to YxeB:DFO, after 30 min incubation
Procedure, shortened: (§2)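 2 μM His-tagged YxeB variant, 4 μM DFO and Ni-agarose beads were shaken 2 h at RT in TBS (25 mM Tris-HCl, pH 7.4). Then 0.2 μM (final) Fe-, Ga- or Cr-hydroxamate was added at RT. Pellets collected at 0–30 min were digested overnight in 3.5% nitric acid and measured by ICP with 0.1 ppm Eu internal standard. Results are the mean of three experiments, with standard errors.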

[13] = system: DFO:YxeB-L/S142-6×His complex; assay: ICP exchange or displacement assay, text statements covering both variants; assay type: biochemical, Bacillus cereus; conditions: 0.2 μM added; for metal (Ga, Fe, Cr) contained in the YxeB complexes: both YxeB-L142 and -S142 complexes; for amounts of metal transferred after 5 min incubation: both variants; for Ga and Fe transferred to the DFO:YxeB complex: within the 5 min incubation time
Procedure, shortened: as §2

YxeB-L142-6×His [14] = target: T2, YxeB-L142-6×His; conditions: calculated previously; cited from earlier work
[15] = system: DFO:YxeB-S142-6×His complex; assay: Fe-/Ga-/Cr-DFO substrate binding; assay type: biochemical, Bacillus cereus; conditions: ICP analysis; for metal exchange rates or displaced substrate rates: 0.2 nmol/mL added, 30 min incubation; for substrates bound to YxeB except DFO: 0.2 nmol/mL metal–substrate added to YxeB:DFO, after 30 min incubation
Procedure, shortened: as §2

[16] = system: wild-type strains, TC128 and TC129; assay: Cr-DFO and Ga-DFO import, metal in cells measured by ICP; assay type: cell-based, Bacillus cereus; conditions: 2 μM metal complex added in the culture
Procedure, shortened: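 B. cereus cultures at OD600 0.8–1.3 received 2 μM metal–siderophore complex. Incubation was 120 min for Cr and 80 min for Ga, by which point OD600 was 1.6–2.1. Cell-associated Cr or Ga was then quantified by ICP. Values are the average of two independent experiments, with standard errors.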

[17] = read-out: Kd (nM) by FQ assay, calculated by Hyperquad, SD in parentheses
[18] = read-out: Kd (nM) by FQ assay, calculated using fluorescence quenching data previously described

CC(=O)NCCCCCN(O)C(=O)CCC(=O)NCCCCCN(O)C(=O)CCC(=O)NCCCCCN(O)C(C)=O [AcDFO]
Kd (YxeB-S142-6×His [1]): 30.7 nM | binding assay (HPLC) (YxeB-S142-6×His [2]): bound ^d | binding assay (HPLC) (YxeB-L142-6×His [3]): bound ^d

CC(=O)NCCCCCN(O)C(=O)CCC(=O)NCCCCCN(O)C(=O)CCC(=O)NCCCCCN(O)C(C)=O.[Fe+3] [AcFO]
Kd (YxeB-S142-6×His [1]; [17]): 31.6 nM | exchange amount (FO formed) after 8 min incubation ([4]; 0.2 μM AcFO added, 8 min): approximately 0.2 μM | incubation time after which iron exchange with YxeB was complete ([4]; 0.2 μM AcFO, 4 μM DFO, 2 μM YxeB-L142-6×His): 2 min | AcDFO bound to YxeB ([4]; RP-HPLC, 0.2 nmol/mL AcFO added, 40 min): 0.110 nmol/mL sample | metal exchange rate (FO formed) ([4]; RP-HPLC, 40 min): 77% | FO bound to YxeB (iron transferred to DFO) ([4]; RP-HPLC): 0.153 nmol/mL sample | rate of iron-released substrate remaining bound to YxeB ([4]; RP-HPLC, AcDFO after AcFO addition): 55% | binding assay (HPLC) (YxeB-S142-6×His [2]): bound ^d | Kd (YxeB-L142-6×His [5]; [17]): 25.4 nM | AcDFO bound to YxeB ([6]; 0.2 nmol/mL AcFO added): 0.089 nmol/mL sample | metal exchange rate (FO formed) ([6]; 0.2 nmol/mL AcFO added): 72% | FO bound to YxeB (iron transferred to DFO) ([6]; 0.2 nmol/mL AcFO added, 10 min incubation): 0.144 nmol/mL sample | rate of iron-released substrate remaining bound to YxeB ([6]; AcDFO after AcFO addition): 45% | iron exchange between AcFO and DFO without YxeB [7]: did not occur | binding assay (HPLC) (YxeB-L142-6×His [3]): bound ^d

CC(=O)N(O)CCCCCNC(=O)CCC(=O)N(O)CCCCCNC(=O)CCC(=O)N(O)CCCCCN [DFO, desferrioxamine B]
growth around a disc containing the siderophore (TC137 strain [8]): did not grow | pFe^III [9]: 26.6 | Kd (YxeB-S142-6×His [10]): 35.9 nM | growth of TC137 compared to wild-type strains TC129 and TC128 (TC137 strain [11]): delayed

CC(=O)N(O)CCC[C@@H]1NC(=O)CNC(=O)CNC(=O)CNC(=O)[C@H](CCCN(O)C(C)=O)NC(=O)[C@H](CCCN(O)C(C)=O)NC1=O [DFch, desferrichrome] (cyclo(GGG[Orn(N5-OH,N5-Ac)][Orn(N5-OH,N5-Ac)][Orn(N5-OH,N5-Ac)]))
growth around a disc containing the siderophore (TC137 strain [8]): did not grow | Kd (YxeB-S142-6×His [1]): 23 nM | binding assay (HPLC) (YxeB-S142-6×His [2]): bound ^d | Kd (YxeB-L142-6×His [5]): 104 nM | binding assay (HPLC) (YxeB-L142-6×His [3]): bound ^d | growth of TC137 compared to wild-type strains TC129 and TC128 (TC137 strain [11]): delayed

CC(=O)N([O-])CCCCCNC(=O)CCC(=O)N([O-])CCCCCNC(=O)CCC(=O)N([O-])CCCCCN.[Fe+3] [FO, ferrioxamine B]
Kd (YxeB-S142-6×His [10]): 29.1 nM | metal exchange rates or displaced substrate rates [12]: 86% | substrates bound to YxeB except DFO [12]: 0.172 nmol/mL sample | metal (Ga, Fe, Cr) contained in the YxeB complexes [13]: > 0.15 nmol/mL reaction solution | amounts of metal transferred after 5 min incubation [13]: 0.14–0.18 nmol/mL reaction solution | Ga and Fe transferred to the DFO:YxeB complex [13]: > 70% | Kd (YxeB-L142-6×His [14]): 38.8 nM | metal exchange rates or displaced substrate rates [15]: 83% | substrates bound to YxeB except DFO [15]: 0.166 nmol/mL sample

CC(=O)N(O)CCC[C@@H]1NC(=O)CNC(=O)CNC(=O)CNC(=O)[C@H](CCCN(O)C(C)=O)NC(=O)[C@H](CCCN(O)C(C)=O)NC1=O.[Fe+3] [Fch, ferrichrome] (cyclo(GGG[Orn(N5-OH,N5-Ac)][Orn(N5-OH,N5-Ac)][Orn(N5-OH,N5-Ac)]))
pFe^III [9]: 25.2 | Kd (YxeB-S142-6×His [1]; [18]): 29.3 nM | Fch bound to YxeB (displacement) ([4]; RP-HPLC, 0.2 nmol/mL Fch added, 40 min): 0.037 nmol/mL sample | metal exchange rate (FO formed) ([4]; RP-HPLC, 40 min): 0% | FO bound to YxeB (iron transferred to DFO) ([4]; RP-HPLC): 0 nmol/mL sample | amount of Fch bound to the protein ([4]; displacement mechanism, 0.2 μM Fch, 40 min): 0.037 µM | binding assay (HPLC) (YxeB-S142-6×His [2]): bound ^d | Kd (YxeB-L142-6×His [5]; [18]): 43 nM | binding assay (HPLC) (YxeB-L142-6×His [3]): bound ^d

O=C([O-])CN(CCN(CC(=O)[O-])CC(=O)[O-])CC(=O)[O-].[Fe+3] [Fe-EDTA]
pFe^III [9]: 23.4 | metal exchange rate (FO formed) ([4]; RP-HPLC, 40 min): ≤ 1% | FO bound to YxeB (iron transferred to DFO) ([4]; RP-HPLC): 0.003 nmol/mL sample

O=C(N[C@H]1COC(=O)[C@@H](NC(=O)c2cccc([O-])c2[O-])COC(=O)[C@@H](NC(=O)c2cccc([O-])c2[O-])COC1=O)c1cccc([O-])c1[O-].[Fe+3] [Fe-Ent, Fe-enterobactin]
pFe^III [9]: 34.3 | metal exchange rate (FO formed) ([4]; RP-HPLC, 40 min): ≤ 5%

CC(=O)N(O)CCCCCNC(=O)CCC(=O)N(O)CCCCCNC(=O)CCC(=O)N(O)CCCCCN.[Ga+3] [Ga-DFO]
Kd (YxeB-S142-6×His [1]; [17]): 44.6 nM | metal exchange rates or displaced substrate rates [12]: 78% | substrates bound to YxeB except DFO [12]: 0.155 nmol/mL sample | binding assay (HPLC) (YxeB-S142-6×His [2]): bound ^d | metal (Ga, Fe, Cr) contained in the YxeB complexes [13]: > 0.15 nmol/mL reaction solution | amounts of metal transferred after 5 min incubation [13]: 0.14–0.18 nmol/mL reaction solution | Ga and Fe transferred to the DFO:YxeB complex [13]: > 70% | Kd (YxeB-L142-6×His [5]; [17]): 59.2 nM | metal exchange rates or displaced substrate rates [15]: 83% | substrates bound to YxeB except DFO [15]: 0.165 nmol/mL sample | binding assay (HPLC) (YxeB-L142-6×His [3]): bound ^d | Ga or Cr in the cells (import) [16]: contained Ga or Cr in the cells

C=CC1=C(C)c2cc3[n-]c(cc4[n-]c(cc5nc(cc1n2)C(C)=C5C=C)c(C)c4CCC(=O)O)c(CCC(=O)O)c3C.O.[Fe+2] [hematin]
metal exchange rate (FO formed) ([4]; RP-HPLC, 40 min): ≤ 1% | FO bound to YxeB (iron transferred to DFO) ([4]; RP-HPLC): 0.003 nmol/mL sample

ferric citrate [Fe-Cit]
metal exchange rate (FO formed) ([4]; RP-HPLC, 40 min): 45% | FO bound to YxeB (iron transferred to DFO) ([4]; RP-HPLC): 0.089 nmol/mL sample

Source: PMC4168784 (ACS Chemical Biology, 2014)
